Source: paper PMC11659308 (Communications Chemistry, 2024)
One block for each molecule: values may come before it. Peptide text beside a SMILES is read from it.

How the values were obtained:
[1] = estimated; cited from earlier work
[2] = Asn-Gly isomerisation kinetics followed by time-dependent 1D 1H-NMR; format: physicochemical; conditions: for k2 (Suc→β-Asp) / k3 (Suc→α-Asp) / t1/2, half-life of the Asn species: 1H-NMR time course, 50 mM Na2HPO4 buffer; for k2 (Suc→β-Asp) / k3 (Suc→α-Asp): COPASI fit; for t1/2, half-life of the Asn species: chemical stability
Procedure, shortened: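 Acetylated Asn-Gly-Xxx-Ala amide tetrapeptide (~1 mg) in 50 mM (final) Na2HPO4 with D2O and DSS/NaN3. pH set with 0.1 M HCl/NaOH. Heated samples sonicated 1 min. 1D 1H spectra at 5–120 min and beyond, until reactant fell below ~10%. COSY/TOCSY assignment. Relative integrals fitted to Asn→Suc (irreversible), Suc⇌β-Asp and Suc⇌α-Asp kinetic model.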

[3] = native versus reduced and unfolded forms; cited from earlier work

Molecule: CNC(C)=O [N-methylacetamide]
pKa, deprotonation of the amide group [1]: 18

t1/2, half-life of the Asn species ([2]; pH 7.4, 28 °C): 76.6 h
t1/2, half-life of the Asn species ([2]; pH 7.4, 37 °C): 19.1 h
t1/2, half-life of the Asn species ([2]; pH 7.4, 46 °C): 9.4 h
t1/2, half-life of the Asn species ([2]; pH 7.4, 55 °C): 3.0 h
Molecule: CC(=O)N[C@@H](CC(N)=O)C(=O)NCC(=O)N[C@@H](CCCCN)C(=O)N[C@@H](C)C(N)=O [-NGKA-] (Ac-NGKA-NH2)
k2 (Suc→β-Asp) ([2]; pH 7.4, 28 °C): 0.334 h⁻¹
k3 (Suc→α-Asp) ([2]; pH 7.4, 28 °C): 0.174 h⁻¹
k2 (Suc→β-Asp) ([2]; pH 7.4, 37 °C): 0.643 h⁻¹
k3 (Suc→α-Asp) ([2]; pH 7.4, 37 °C): 0.255 h⁻¹
k2 (Suc→β-Asp) ([2]; pH 7.4, 46 °C): 2.30 h⁻¹
k3 (Suc→α-Asp) ([2]; pH 7.4, 46 °C): 1.150 h⁻¹
k2 (Suc→β-Asp) ([2]; pH 7.4, 55 °C): 4.00 h⁻¹
k3 (Suc→α-Asp) ([2]; pH 7.4, 55 °C): 0.134 h⁻¹
activation Gibbs free energy of the rate-determining initial step (succinimide formation), ∆G‡(1) ([2]; pH 7.4, Arrhenius, slope of ln k1 vs 1/T (28-55 °C)): 87.3 kJ/mol
change in Gibbs free energy of the β-Asp formation step, ∆G‡(2) ([2]; pH 7.4, Arrhenius, slope of ln k2 vs 1/T (28-55 °C)): 85.9 kJ/mol

B1: native ribonuclease A: native ribonuclease A, compared with its reduced and unfolded forms (protein, UniProt P61823 27-150, looked up)
Ribonuclease pancreatic: KETAAAKFERQHMDSSTSAASSSNYCNQMMKSRNLTKDRCKPVNTFVHESLADVQAVCSQKNVACKNGQTNCYQSYSTMSITDCRETGSSKYPNCAYKTTQANKHIIVACEGNPYVPVHFDASV
times less prone to asparagine isomerisation than its reduced and unfolded forms [3]: ~ 30 times
